Laboratory results reported in ChEMBL document CHEMBL3259717, “Synthetic calanolides with bactericidal activity against replicating and nonreplicating Mycobacterium tuberculosis” (J Med Chem, 2014).
Values after ≈ are worked out from the molar mass of the structure shown.

Legend:
[1] = tested on: Mycobacterium tuberculosis; assay: Antibacterial activity against replicating form of Mycobacterium tuberculosis MC2 6220 assessed as growth inhibition after 7 days by high-throughput screening assay; type: functional; details: MC2 6220, 168 h
How it was run: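 Attenuated Mtb mc26220 ΔpanCDΔlysA in 7H9 with glycerol, tyloxapol, OADC, casein amino acids, 240 μg/mL L-lysine, 24 μg/mL pantothenate. Mid-log cells diluted to OD580 0.01 in 384-well plates, compound in DMSO, 7 days at 37 °C, 20% O2, 5% CO2. OD580 read; MIC90 = 90% growth inhibition vs DMSO.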

[2] = tested on: Mycobacterium tuberculosis; assay: Antibacterial activity against non-replicating form of Mycobacterium tuberculosis MC2 6220 assessed as growth inhibition after 3 days by high-throughput screening assay; type: functional; details: MC2 6220, 72 h
How it was run: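 Log-phase mc26220 washed in PBS/tyloxapol, resuspended in Sauton's-based NR medium (butyrate, 0.5 mM NaNO2, pH 5.0) at OD580 0.1. Compound exposure 3 days at 37 °C, 1% O2, 5% CO2. Then R medium added (5-fold dilution), 7 days outgrowth at 20% O2. OD580 read; MIC90 = 90% inhibition vs DMSO.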

[3] = Cytotoxicity against human HepG2 cells assessed as decrease in ATP signal after 2 days by CellTiter-Glo assay; type: cell-based; details: read-out: LD50
How it was run: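 HepG2 in DMEM with 10% FBS, pyruvate, glutamine, HEPES and nonessential amino acids, seeded 3000 cells/well in 384-well plates. Compound for 2 days at 1% final DMSO. ATP read by CellTiter-Glo luminescence. LD50 = 50% drop in ATP signal vs DMSO. SI = LD50/MIC90 against replicating Mtb.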

`CCCc1cc(=O)oc2cc(C#CCOc3ccc(F)cc3)c3c(c12)OC(C)(C)C=C3` gave an MIC90 [1] of over 21 µg/mL, an MIC90 [2] of over 21 µg/mL and a CC50 at 48 h [3] of over 21 µg/mL.

With `CCCc1cc(=O)oc2cc(OC3CCCCC3)c3c(c12)OC(C)(C)C=C3` the MIC90 [1] was over 18 µg/mL, the MIC90 [2] was over 18 µg/mL and the CC50 at 48 h [3] was over 18 µg/mL.

Work on `CCCc1cc(=O)oc2c(C(=O)CC)c(N3CCN(Cc4ccc(F)cc4)CC3)c3c(c12)OC(C)(C)C=C3` yielded an MIC90 [1] of over 26 µg/mL and an MIC90 [2] of 26 µg/mL (≈ 50.1 µM).

For `CCCc1cc(=O)oc2cc(C#Cc3ccc(F)cc3)c3c(c12)OC(C)(C)C=C3`, the MIC90 [1] was over 19 µg/mL, the MIC90 [2] was over 19 µg/mL and the CC50 at 48 h [3] was over 19 µg/mL.

With `CCCc1cc(=O)oc2cc(NC(C)=O)c3c(c12)OC(C)(C)C=C3` the MIC90 [1] was over 16 µg/mL and the MIC90 [2] was over 16 µg/mL.

Compound `Cc1cc(=O)oc2cc(-c3ccc([N+](=O)[O-])o3)c3c(c12)OC(C)(C)C=C3` has an MIC90 [1] of over 18 µg/mL, an MIC90 [2] of over 18 µg/mL and a CC50 at 48 h [3] of over 18 µg/mL.

In the case of `CCCc1cc(=O)oc2c(C(=O)N3CCOCC3)c(O)c3c(c12)OC(C)(C)C=C3`, the MIC90 [1] was over 20 µg/mL, the MIC90 [2] was over 20 µg/mL and the CC50 at 48 h [3] was over 20 µg/mL.

Compound `CCCc1cc(=O)oc2cc(OC(C)C)c3c(c12)OC(C)(C)C=C3` has an MIC90 [1] of over 16 µg/mL, an MIC90 [2] of over 16 µg/mL and a CC50 at 48 h [3] of over 16 µg/mL.

For `CCCc1cc(=O)oc2c3c(cc(OCCN4CCOCC4)c12)O[C@H]([N+](=O)[O-])[C@H]3C` (racemic), the MIC90 [1] was over 21 µg/mL, the MIC90 [2] was over 21 µg/mL and the CC50 at 48 h [3] was over 21 µg/mL.

Work on `CCCc1cc(=O)oc2cc(C#Cc3ccc(C)cc3)c3c(c12)OC(C)(C)C=C3` yielded an MIC90 [1] of over 19 µg/mL, an MIC90 [2] of over 19 µg/mL and a CC50 at 48 h [3] of over 19 µg/mL.

In the case of `CCCc1cc(=O)oc2cc(C#Cc3ccc(OC)cc3)c3c(c12)OC(C)(C)C=C3`, the MIC90 [1] was over 20 µg/mL, the MIC90 [2] was over 20 µg/mL and the CC50 at 48 h [3] was over 20 µg/mL.

Compound `CCCc1cc(=O)oc2cc(N3CCN(C(=O)Nc4ccc(F)c(Cl)c4)CC3)c3c(c12)OC(C)(C)C=C3` has an MIC90 [1] of over 26 µg/mL, an MIC90 [2] of over 26 µg/mL and a CC50 at 48 h [3] of over 26 µg/mL.

Compound `CCCc1cc(=O)oc2cc(OCc3ccccc3)c3c(c12)OC(C)(C)C=C3` has an MIC90 [1] of over 19 µg/mL and an MIC90 [2] of over 19 µg/mL.

Compound `CCCc1cc(=O)oc2cc(N3CCN(C(=O)Nc4ccc(C#N)cc4)CC3)c3c(c12)OC(C)(C)C=C3` has an MIC90 [1] of over 25 µg/mL, an MIC90 [2] of over 25 µg/mL and a CC50 at 48 h [3] of over 25 µg/mL.

Work on `CCCc1cc(=O)oc2cc(OCC(=O)NCCc3ccccc3)c3c(c12)OC(C)(C)C=C3` yielded an MIC90 [1] of over 22 µg/mL and an MIC90 [2] of over 22 µg/mL.

With `CCCc1cc(=O)oc2cc(N3CCN(C(=O)Nc4ccc(F)cc4)CC3)c3c(c12)OC(C)(C)C=C3` the MIC90 [1] was over 25 µg/mL, the MIC90 [2] was over 25 µg/mL and the CC50 at 48 h [3] was over 25 µg/mL.

In the case of `CCCc1cc(=O)oc2cc(OCCN3CCOCC3)c3c(c12)OC(C)(C)C=C3`, the MIC90 [1] was 20 µg/mL (≈ 50.1 µM), the MIC90 [2] was over 20 µg/mL and the CC50 at 48 h [3] was 20 µg/mL (≈ 50.1 µM).

In the case of `CCCc1cc(=O)oc2c1c(-c1ccc(F)cc1)cc1oc([N+](=O)[O-])cc12`, the MIC90 [1] was 0.7 µg/mL (≈ 1.91 µM) and the MIC90 [2] was 18 µg/mL (≈ 49 µM).

Compound `CCCc1c(F)c(=O)oc2c1c1c(c3oc([N+](=O)[O-])cc32)C=CC(C)(C)O1` has an MIC90 [1] of 19 µg/mL (≈ 50.9 µM) and an MIC90 [2] of 19 µg/mL (≈ 50.9 µM).

In the case of `CCCc1cc(=O)oc2cc(N3CCN(C(=O)Nc4ccc(C(F)(F)F)cc4)CC3)c3c(c12)OC(C)(C)C=C3`, the MIC90 [1] was over 27 µg/mL, the MIC90 [2] was over 27 µg/mL and the CC50 at 48 h [3] was over 27 µg/mL.

Work on `CCCc1cc(=O)oc2cc(N3CCC(O)CC3)c3c(c12)OC(C)(C)C=C3` yielded an MIC90 [1] of over 18 µg/mL and an MIC90 [2] of over 18 µg/mL.

`CC1(C)C=Cc2c(c3c4c(c(=O)oc3c3cc([N+](=O)[O-])oc23)CCCC4)O1` gave an MIC90 [1] of under 0.2 µg/mL and an MIC90 [2] of 2 µg/mL (≈ 5.44 µM).

`Cc1cc(=O)oc2cc(NC(=O)c3ccc([N+](=O)[O-])o3)c3c(c12)OC(C)(C)C=C3` showed an MIC90 [1] of over 20 µg/mL and an MIC90 [2] of over 20 µg/mL.

Work on `CCCc1cc(=O)oc2c3c(c4c(c12)OC(C)(C)C=C4)OC(O)C3=O` (stereo not drawn) yielded an MIC90 [1] of over 17 µg/mL and an MIC90 [2] of 17 µg/mL (≈ 49.7 µM).

`CCCc1cc(=O)oc2cc(N3CCSCC3)c3c(c12)OC(C)(C)C=C3` gave an MIC90 [1] of over 19 µg/mL and an MIC90 [2] of over 19 µg/mL.

With `CCCC1CC(=O)Oc2c1c1c(c3oc([N+](=O)[O-])cc23)C=CC(C)(C)O1` (stereo not drawn) the MIC90 [1] was over 18 µg/mL and the MIC90 [2] was over 18 µg/mL.

In the case of `CCCc1cc(=O)oc2c1c(OCCN1CCOCC1)cc1oc([N+](=O)[O-])c(CO)c12`, the MIC90 [1] was 100 µg/mL (≈ 231 µM) and the MIC90 [2] was 100 µg/mL (≈ 231 µM).

`CCCc1cc(=O)oc2c(C(=O)CC)c(N3CCOCC3)c3c(c12)OC(C)(C)C=C3` showed an MIC90 [1] of over 21 µg/mL and an MIC90 [2] of over 21 µg/mL.

`CCCc1cc(=O)oc2cc(NC(=O)Nc3ccc(F)cc3)c3c(c12)OC(C)(C)C=C3` gave an MIC90 [1] of over 21 µg/mL and an MIC90 [2] of over 21 µg/mL.

Work on `CCCc1cc(=O)oc2cc(OCCCO)c3c(c12)OC(C)(C)C=C3` yielded an MIC90 [1] of over 17 µg/mL and an MIC90 [2] of over 17 µg/mL.

For `CCCc1cc(=O)oc2cc(OC(=O)c3ccccc3)c3c(c12)OC(C)(C)C=C3`, the MIC90 [1] was over 20 µg/mL and the MIC90 [2] was over 20 µg/mL.

In the case of `CCCc1cc(=O)oc2c(C(=O)CC)c(N3CCN(c4ccc(OC)cc4)CC3)c3c(c12)OC(C)(C)C=C3`, the MIC90 [1] was over 26 µg/mL and the MIC90 [2] was over 26 µg/mL.
